This is a sample that favours compounds with a hit; in the whole collection about 9.2% have one here.
ERb SRC1 inh: blocks coactivator binding to human estrogen receptor beta | AID 633 | 86,000 tested, 1.3% active | inhibition, % at 25.6 µM | TR-FRET ER-beta LBD / SRC1-Cy5 peptide binding; receptor agonist-loaded with 1 µM estradiol | Q92731;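 active = compounds whose percent inhibition of the receptor-coactivator binding signal exceeds about 50% in the single-dose screen, limit read from the data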;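 also: 0% = receptor plus peptide wells without compound and 100% = peptide-only wells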
ERa SRC1 inh: ER-alpha (human) coactivator binding inhibition. TR-FRET ER-alpha LBD / SRC-1 peptide, estradiol-bound. inhibition, % at 25.6 µM. 86,000 tested, 1.7% active. AID 629; in the data active = inhibition above about 50%;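 also: 0% = receptor plus peptide control and 100% = peptide only without receptor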
Target sequence (P03372 whole entry, looked up, the tested form may be a part): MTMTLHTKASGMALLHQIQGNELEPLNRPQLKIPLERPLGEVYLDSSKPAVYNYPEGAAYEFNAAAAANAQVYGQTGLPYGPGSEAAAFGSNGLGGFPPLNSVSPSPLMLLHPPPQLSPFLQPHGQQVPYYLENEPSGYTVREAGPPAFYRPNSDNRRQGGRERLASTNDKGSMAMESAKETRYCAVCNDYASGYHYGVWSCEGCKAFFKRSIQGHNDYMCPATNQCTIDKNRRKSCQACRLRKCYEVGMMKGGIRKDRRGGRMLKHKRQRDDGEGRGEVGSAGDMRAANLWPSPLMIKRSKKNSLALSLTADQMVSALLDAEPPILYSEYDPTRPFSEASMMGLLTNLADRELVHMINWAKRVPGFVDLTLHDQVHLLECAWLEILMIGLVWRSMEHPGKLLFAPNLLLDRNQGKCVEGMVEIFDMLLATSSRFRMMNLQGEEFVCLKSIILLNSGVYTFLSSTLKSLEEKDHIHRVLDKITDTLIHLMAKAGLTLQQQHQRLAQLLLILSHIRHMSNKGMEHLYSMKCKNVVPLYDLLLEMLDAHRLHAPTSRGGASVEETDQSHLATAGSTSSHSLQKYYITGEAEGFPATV
HUVEC inhibit: human endothelial cell proliferation inhibition | HUVEC proliferation, CellTiter-Glo luminescence, 72 h; active compounds read low | viability, % at 10 µM (by protocol) | 86,000 tested, 1.1% active | AID 648;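 active = viability at or below 30%; inactive = viability above 30%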;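 also: 100% = median luminescence of DMSO-only cell control wells on each plate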
Fibroblast inh: blocks proliferation of human lung fibroblasts. viability, % at 10 µM. AID 719. LL 47 human lung fibroblast viability, ATP luminescence; active compounds read low. 85,000 tested, 1.1% active;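 active = viability at or below 50% in the single dose screen; inactive = viability above 50%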;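 also: compound exposure lasted 72 h before the ATP readout; 100% = median luminescence of untreated cell-only wells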
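material = human LL 47 lung fibroblast cells | dosing = compounds added from tenfold dosing solution, 0.1% DMSO final | timing = overnight cell rest, 72 h compound treatment at 37 °C | measured by = CellTiter-Glo luminescence measuring cellular ATP | evaluation = % viability versus median cells-only luminescence | control set = cell-only wells, no compound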
ERa SRC1 pot: enhances coactivator binding to human estrogen receptor alpha; P03372; TR-FRET ERalpha-LBD/SRC-Cy5 coactivator binding, 2 h; 100 = basal binding, no effect; coactivator binding (% of control), % at 25.6 µM; 86,000 tested, 1.3% active; AID 639; in the data active = activity above about 200%;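 also: binding measured in presence of low estradiol as agonist stimulus; 0% = peptide alone without receptor and 100% = receptor with peptide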
H69AR inhibit: growth inhibitors of human H69AR lung tumor cells. H69AR lung tumor viability, ATP luminescence, 72 h; active compounds read low. viability, % at 10 µM. 85,000 tested, 6% active;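 active = viability at or below 40%; inactive = viability above 40%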;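 also: multidrug resistant small cell line overexpressing MRP-1 efflux transporter; 100% = mean luminescence of untreated control wells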
* = called active by the depositor; nt = no result given; [ ] = dose if it differs, or a comment.

SMILES | ERb SRC1 inh | ERa SRC1 inh | HUVEC inhibit | Fibroblast inh | ERa SRC1 pot | H69AR inhibit
COc1cc(C(=O)Nc2nc3ccccc3s2)ccc1OCc1c(C)noc1C | 8.6 | 28.8 | 74.4 | 79.9 | 126.9 | 18.6*
CCOC(=O)c1c2c(n(C)c1C)C(=O)C(=O)c1ccc(Br)cc1-2 | 6.4 | 12.2 | 3.3* | 3.0* | 98.0 | 1.6*
O=S(=O)(c1ccc(Cl)cc1)N1CCC(n2cnc3cc(C(F)(F)F)ccc32)CC1 | 18.0 | 20.7 | 94.3 | 102.7 | 87.7 | 34.8*
O=C(CSCc1ccc(Cl)cc1)c1ccco1 | 2.3 | 12.8 | 86.0 | 104.4 | 96.4 | 95.5
Cn1c(=O)c2c(nc(NCc3ccc4c(c3)OCO4)n2Cc2ccccc2)n(C)c1=O | -17.9 | -13.4 | 89.4 | 96.6 | 117.7 | 28.8*
CC(=O)c1cccc(NC(=O)CN2C(=O)NC3(CCCCCCC3)C2=O)c1 | 31.2 | 56.6* | 95.5 | 95.1 | 68.6 | 58.0
Cc1cc(NC(=O)c2cccc(COc3ccc(Br)cc3)c2)no1 | 11.5 | 1.9 | 59.3 | 91.8 | 115.1 | 89.4
COc1ccc(CN2CCCC2C(=O)Nc2ccc(OC)c(OC)c2)cc1OC (configuration not stated) | -10.9 | 1.1 | 103.7 | 97.4 | 116.2 | 87.4
C(=C\c1ccccc1)/CSc1nnc(-c2ccccn2)n1Cc1ccco1 | -11.3 | -9.3 | 41.4 | 42.6* | 84.7 | 18.9*
CCOC(=O)CSc1nc2ccc(C)cc2cc1C#N | 4.1 | 7.4 | 106.0 | 106.3 | 118.7 | 81.7
Nc1c(C(=O)Nc2ccccc2)sc2nc(-c3ccco3)ccc12 | 58.4*[fluorescence artefact?] | 68.9*[fluorescence artefact?] | 89.8 | 90.4 | 125.4 | 64.8
COc1ccc(S(=O)(=O)N2CCCCC2)cc1C(C)C | -3.5 | 2.7 | 102.7 | 92.9 | 109.0 | 79.5
N#Cc1cc2c(nc1SCc1cccnc1)CCCCC2 | -23.8 | -12.5 | 112.6 | 99.3 | 100.2 | 93.0
Cc1ccc(CC(=O)Nc2ccccc2N2CCOCC2)cc1C | -1.2 | -6.1 | 96.5 | 97.8 | 101.4 | 79.2
COCCCN1C(=O)C(=O)/C(=C(/O)c2ccc3c(c2)OCCO3)C1c1ccc(C(=O)OC)cc1 (configuration not stated) | 80.0*[fluorescence artefact?] | 77.0*[fluorescence artefact?] | 97.6 | 97.8 | 68.0 | 105.3
Cc1cc(C(=O)CSc2nnc(-c3ccccc3F)o2)c(C)n1Cc1cccs1 | 20.3 | 6.0 | 86.5 | 97.0 | 309.5* | 89.4
COCCCn1c2nc3ccccc3nc2c2c(=O)n(-c3ccccc3OC)cnc21 | 1.1 | 0.1 | 97.9 | 116.5 | 92.2 | 80.9
CN(C)c1nc(N/N=C\c2ccc(Cl)c([N+](=O)[O-])c2)nc(Nc2ccc(F)cc2)n1 | 31.4 | 78.4* | 57.8 | 111.2 | 101.7 | 66.4
COc1ccccc1-c1nnc(SCC(=O)Nc2ccc(S(N)(=O)=O)cc2)n1C | 17.6 | 20.2 | 91.5 | 103.5 | 94.4 | 86.0
Cc1cccc(NC(=O)CSc2nnc(-c3ccncc3)n2C)c1 | 3.8 | -5.4 | 99.3 | 98.9 | 100.7 | 102.0
CN1C(=O)C(O)(CC(=O)c2ccc3c(c2)OCO3)c2ccccc21 (configuration not stated) | 4.0 | -1.8 | 108.8 | 95.5 | 101.8 | 88.9
S=C(Nc1ccc(N2CCOCC2)cc1)Nc1ccc2nc(-c3ccco3)c(-c3ccco3)nc2c1 | 89.3*[fluorescence artefact?] | 68.2*[fluorescence artefact?] | 53.5 | 113.1 | 13.8 | 32.7*
Cc1cc(C)nc(NC(=O)c2ccc(Cl)c(Cl)c2)n1 | -2.0 | 4.2 | 99.9 | 104.1 | 99.2 | 107.3
C=C(C)COc1ccc(-c2nc(N)nc(C)c2Oc2ccccc2OC)c(O)c1 | 59.4*[fluorescence artefact?] | 29.5 | 93.6 | 88.8 | 285.5*[fluorescence artefact?] | 76.7
CC1(C)C(=O)NCCN1C(=O)CCC(=O)O | -25.1 | -20.8 | 91.6 | 104.5 | 80.8 | 94.2
SMILES | ERb SRC1 inh | ERa SRC1 inh | HUVEC inhibit | Fibroblast inh | ERa SRC1 pot | H69AR inhibit
Cc1cccnc1Nc1nc(-c2ccc(O)cc2O)cs1 | 39.9 | 15.6 | 13.7* | 84.4 | 76.7 | 8.0*
CSc1nc(N)nc(SC2C=CCCC2)c1C#N (configuration not stated) | -1.8 | 6.5 | 98.4 | 98.0 | 121.4 | 62.8
CCCOc1ccc(-c2nc(C#N)c(N3CCC(C(N)=O)CC3)o2)cc1 | -12.4 | -3.0 | 114.8 | 107.4 | 90.3 | 90.5
COc1ccc(-c2nn(-c3ccccc3)cc2/C=N/N2C(=O)CSC2=S)cc1 | -1.2 | -20.8 | 4.0* | 58.7 | 313.2*[fluorescence artefact?] | 59.8
CCCCOC(=O)Cn1c2ccc(OC)cc2c2nc3ccccc3nc21 | 21.1 | 52.8*[fluorescence artefact?] | 68.1 | 70.8 | 227.3*[fluorescence artefact?] | 28.4*
O=C(NCc1n[nH]c(=S)n1-c1ccc(F)cc1)c1ccco1 | -10.1 | -5.1 | 97.7 | 101.5 | 174.7 | 99.6
COc1ccc(-n2nc(C(=O)NCC(=O)NCc3ccco3)c3ccccc3c2=O)cc1Cl | 11.9 | 22.4 | 92.5 | 103.2 | 93.3 | 82.8
O=C(Nc1cccc(Cl)c1Cl)C1CCN(c2ncccn2)CC1 | -6.1 | -9.0 | 91.3 | 100.5 | 206.2* | 84.7
COc1ccc(OC)c(S(=O)(=O)N2CCC(C(=O)Nc3cccc(C(F)(F)F)c3)CC2)c1 | -7.6 | -1.7 | 74.4 | 93.7 | 115.0 | 43.2
C=C(C)Cn1c(SCCN2CCOCC2)nc2c1c(=O)[nH]c(=O)n2C | -3.5 | -0.3 | 97.6 | 97.2 | 98.5 | 91.7
CCOC(=O)c1cc(-c2ccccc2)sc1NC(=O)CSc1nnnn1C | 31.2 | 36.7 | 75.1 | 93.2 | 82.9 | 83.5
Cn1c(=O)c2ncn(CC(=O)Nc3ccc4oc(-c5cccc6ccccc56)nc4c3)c2n(C)c1=O | 36.5 | 74.9*[fluorescence artefact?] | 27.3* | 60.0 | 43.9 | 100.6
COCCN1C(=O)c2oc3cc(C)c(C)cc3c(=O)c2C1c1ccc(O)cc1 (configuration not stated) | -6.6 | -3.2 | 88.4 | 90.9 | 109.9 | 58.7
O=S1(=O)C=CC(Sc2nc3ccccc3[nH]2)C1 (configuration not stated) | -1.3 | -4.1 | 102.0 | 101.8 | 104.3 | 19.9*
O=C(Nc1ccccc1)c1cccc(-c2nnc(-c3ccccc3)o2)c1 | 19.7 | 6.6 | 18.7* | 93.6 | 309.2*[fluorescence artefact?] | 25.9*
CCCCSc1nc(NCc2ccco2)c2c3c(sc2n1)COC(C)(C)C3 | 3.0 | -5.4 | 93.5 | 98.4 | 82.4 | 43.7
COc1cc(C(c2sc3nc(C)nn3c2O)N2CCN(c3ccccc3)CC2)cc(OC)c1OC (configuration not stated) | -6.5 | 83.2*[fluorescence artefact?] | 94.5 | 103.8 | 106.7 | 92.7
CC(=O)c1ccc(NC(=O)c2ccc3nc(-c4ccco4)c(-c4ccco4)nc3c2)cc1 | 94.6*[fluorescence artefact?] | 92.4*[fluorescence artefact?] | 49.0 | 85.6 | 28.6 | 2.4*
O=C(CS(=O)(=O)c1c[nH]c2ccccc12)NC1CCCCC1 | -2.3 | -0.5 | 103.8 | 104.7 | 108.0 | 87.7
CC1C(C(=O)Nc2ccccc2)CCCC1(C)C(=O)O (configuration not stated) | -0.5 | -8.5 | 115.2 | 111.2 | 109.9 | 103.5

Bioassay records deposited in PubChem BioAssay by several laboratories.
